Assay results taken from the EternaBench riboswitch data.

System: MS2 coat protein
Test: apparent Kd, MS2 coat protein; higher = weaker binding; RNA-MaP array; FMN 200 µM where present
Procedure, shortened: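 The apparent Kd comes from binding curves fitted cluster by cluster, filtered, and summarised as a median. Those curves followed SNAP-549-labelled MS2 coat protein from 0.7 or 1.5 nM, doubling to 3 µM, on Illumina sequencing-chip clusters where stalled E. coli RNA polymerase had transcribed the designs, without and then with constant ligand. The buffer was 100 mM Tris-HCl pH 7.5, 80 mM KCl, 4 mM MgCl2, BSA, DTT, yeast tRNA and Tween-20, and green signal was normalised to red-channel RNA signal and control-cluster median Fmax.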

[1] = designed as: OFF switch for flavin mononucleotide, no ligand
[2] = ligand present: flavin mononucleotide, designed as: OFF switch for flavin mononucleotide
[3] = designed as: ON switch for flavin mononucleotide, no ligand
[4] = ligand present: flavin mononucleotide, designed as: ON switch for flavin mononucleotide

| Sequence | apparent Kd [1] | apparent Kd [2] | apparent Kd [3] | apparent Kd [4] |
| --- | --- | --- | --- | --- |
| GCUUGUGAAGGAUAUACUGGCGACAUGCGCUCAACACGCGCACAUGAGGAUCACCCAUGUAGAAGGUCAAACAU | 23.9 nM | 33 nM |  |  |
| GCUUUAUAGAUCCAUUUUAACAACAUGAGGAUCACCCAUGUGCAGGAUAUCGUUUGUUUUAUAUUCGAGAAGGGCAAAUUCAUC | 37.9 nM | 93.1 nM |  |  |
| GCUUUUAAGGGAGGAUAUUGUUACAUGAGGAUCACCCAUGUGGCGGGAUGAUAUCUUAACAGGAACGAGAAGGCCCAAACGCGA | 35.7 nM | 65.4 nM |  |  |
| GGAAAUCAUGUAGGAUAUGCAUGGCGAAGCUACGCAGAAGGACAUGAGGAUCACCCAUGUUAUAGCGUCCGAGAAAGGAUGCAC | 38.8 nM | 162 nM |  |  |
| GGAAAUCAUGUAGGAUAUGCAUGGCGAAGCUACGCAGAAGGACAUGAGGAUCACCCAUGUUAUAGCUACCCGUUACGGUGGCAA | 131 nM | 119 nM |  |  |
| GGAAAUCAUGUAGGAUAUGCAUGGCGAAGCUACGCAGAAGGACAUGAGGAUCACCCAUGUUCUAGCGUCUGAGUUCAGAUGCAA | 20.4 nM | 56.3 nM |  |  |
| GGAAAUCAUGUAGGAUAUGCAUGGCGACGCUACGCAGAAGGACAUGAGGAUCACCCAUGUUAUAGCGUCCGAGAAAGGAUGCAA | 34.5 nM | 53.4 nM |  |  |
| GGAAGAAUGAUACCUUUUUAUUACAUGAGGAUCACCCAUGUGCAGGAUAUCGAUUAUUAUAGUUUCGAGAAGGGCAAGAAUUGU | 19.7 nM | 52.4 nM |  |  |
| GGACCAUAUCAGGAUAUGACUAGCUUCGGCUAGUCAGAAGGGAUGACAUGAGGAUCACCCAUGUGAUCAGGUCC | 42.1 nM | 50.5 nM |  |  |
| GGACGGAAAGUGAGGAUAUGCUCUACCUCGGUAGAGCAGAAGGCACAUGAGGAUCACCCAUGUGAUAACUGUUC | 19.1 nM | 93 nM |  |  |
| GGACGUCACAUCUACAUGAGGAUCACCCAUGUCAAAAGACAUGAGGAUAUGCAUCCUAAUUGGAUGCAGAAGGCAUGGACGUCC |  |  | 1200 nM | 70.2 nM |
| GGACGUCACAUUAACAUGAGGAUCACCCAUGUCUAUAGACAUGAGGAUAUGGAUCCUAAUUGGAUCCAGAAGGCAUGGACGUCC |  |  | 787 nM | 46.3 nM |
| GGACGUCACAUUUACAUGAGGAUCACCCAUGUCUCUUGACAUGAGGAUAUGGAUCCUAAUUGGAUCCAGAAGGCAUGGACGUCC |  |  | 1130 nM | 153 nM |
| GGAGACCUCACAGGAUAUGCUGGACUUUGUCCAGCAGAAGGGUGGAAACAUGAGGAUCACCCAUGUAUGGUCUCCAAAUUUAAU |  |  | 89 nM | 8.74 nM |
| GGAGCACACAUUAACAUGAGGAUCACCCAUGUCAAAAGACAUGAGGAUAUGGAUACGAAAAGGAUCCAGAAGGCAUGGUGCUCC |  |  | 693 nM | 72.5 nM |
| GGAGCACACCUUAACAUGAGGAUCACCCAUGUCAAAAGACAUGAGGAUAUGGAUCCGAAAAGGAUCCAGAAGGCAUGGUGCUCC |  |  | 188 nM | 11.9 nM |
| GGAGCCGGCACUGAGGAUAUUCAUAUUAAAACAUGAGGAUCACCCAUGUAGGCCAGAAGGCCUUGGGAGAAGGCAGGUCGGCUCG |  |  | 423 nM | 27.9 nM |
| GGAGCUCCUGACAUGAGGAUCACCCAUGUUCAAUUAUUAAAUCAGGAUAUCGUCUCGAAACGAGACGAGAAGGGAUAUGCUCCU |  |  | 5.89 nM | 6.2 nM |
| GGAGCUCUCAUUAACAUGAGGAUCACCCAUGUCAAAAGACAUGAGGAUAUGGAUCCUAAUUGGAUCCAGAAGGCAUGGAGCUCC |  |  | 1070 nM | 54.3 nM |
| GGAGGACAUGAGGAUCACCCAUGUGGAUGGGCGCUAGGAUAUGCGUGCGGGAAGAGUGGAGCAGAAGGAGUGGGUU |  |  | 48.3 nM | 42.2 nM |
| GGAUAGGACACAGGAUAUACGUGCUAGAGAUACUAGCAAAAUUUCCUCACAUGAGGAUCACCCAUGUAGAAGGCUGUCCUAUCG | 6.15 nM | 5.95 nM |  |  |

| Sequence | apparent Kd [1] | apparent Kd [2] | apparent Kd [3] | apparent Kd [4] |
| --- | --- | --- | --- | --- |
| GGAUAGGACAGAGGAUAUACGGCUAGGAGAUACUAGCCACUAUUCCUCACAUGAGGAUCACCCAUGUAGAAGGCUGUCCUAUCG | 16.9 nM | 109 nM |  |  |
| GGAUAGGACAGAGGAUAUACGUGAUAGAGAUACUAGCAAAAUUUCCUCACAUGAGGAUCACCCAUGUAGAAGGCUGUCCUAUCG | 310 nM | 115 nM |  |  |
| GGAUAGGACAGAGGAUAUACGUGCUAGAGAUACUAGCAAAAUUGCCUCACAUGAGGAUCACCCAUGUAGAAGGCUGUCCUAUCG | 7.72 nM | 134 nM |  |  |
| GGAUAGGACAGAGGAUAUACGUGCUAGAGAUACUAGCAAAAUUUCCUCACAUGAGGAUCACCCAUGUAGAAGGCUGUCCGAUCG | 14.6 nM | 323 nM |  |  |
| GGAUAGGACAGAGGAUAUACGUGCUAGAGAUACUAGCAAAAUUUCCUCACAUGAGGAUCACCCAUGUAGAAGGGUGUCCUAUCG | 12.9 nM | 12.7 nM |  |  |
| GGAUAGGACAGAGGAUAUACGUGCUAGAGAUACUAGCAAAGUUUCCUCACAUGAGGAUCACCCAUGUAGAAGGCUGUCCUAUCG | 21.8 nM | 505 nM |  |  |
| GGAUAGGACAGAGGAUAUACGUGCUGGAGAUACUAGCAAAAUUUCCUCACAUGAGGAUCACCCAUGUAGAAGGCUGUCCUAUCG | 32.6 nM | 478 nM |  |  |
| GGAUAGGACAGAGGAUAUACGUGGUAGAGAUACUAGCAAAAUUUCCUCACAUGAGGAUCACCCAUGUAGAAGGCUGUCCUAUCG | 532 nM | 19.1 nM |  |  |
| GGAUAGGACAGAGGAUAUACGUGUUAGAGAUACUAGCAAAAUUUCCUCACAUGAGGAUCACCCAUGUAGAAGGCUGUCCUAUCG | 23.1 nM | 413 nM |  |  |
| GGAUAGGACAGAGGAUAUACGUUCUAGAGAUACUAGCAAAAUUUCCUCACAUGAGGAUCACCCAUGUAGAAGGCUGUCCUAUCG | 15.1 nM | 282 nM |  |  |
| GGAUAUAUUACAUGAGGAUCACCCAUGUCAGAAAGGGUAAUCAGAAGGUACUAUUAGAGAAAGAGUAAGGAUAUGAUUAUAUCC |  |  | 630 nM | 147 nM |
| GGAUCGAAAGUGAGGAUAUGCUGGUCCUUGGAUCAGCAGAAGGCACAUGAGGAUCACCCAUGUGUUCCCGGUCC | 19.7 nM | 99.8 nM |  |  |
| GGAUCGAGUGUGAGGAUAUGCUGGUCCUUGGAUCAGCAGAAGGCACAUGAGGAUCACCCAUGUGGUAACGGUCC | 190 nM | 537 nM |  |  |
| GGAUCGAUGUAGAAGGCUGUCCUAAAAUAGGACAGAGGAUAUACAUGAGGAUCACCCAUGUACUCCUUUAAAAUGAUCCAAAUA | 5.53 nM | 10.3 nM |  |  |
| GGAUCGCGUGUGAGGAUAUGCUCGACCUUGGUCGAGCAGAAGGCACAUGAGGAUCACCCAUGUGACCUCGGUCC | 87.5 nM | 451 nM |  |  |
| GGAUCGUAUGUCAGGAUAUACCACUGGAUACAGUGGUAGAAGGGACAUGAGGAUCACCCAUGUGUUAUCGAUCC | 58.9 nM | 124 nM |  |  |
| GGAUCGUAUGUGAGGAUAUACCACUGGAUACAGUGGUAGAAGGCACAUGAGGAUCACCCAUGUCCUAUCGAUCC | 146 nM | 196 nM |  |  |
| GGAUGACAAAGUCAUCCAUUACGAACAUGAGGAUCACCCAUGUAGGAUAUGCAACUCAAAGAGUUGCAGAAGGACAUGUGUCUU | 29.6 nM | 146 nM |  |  |
| GGAUGACAAAGUCAUCCUAUUCGAACAUGAGGAUCACCCAUGUAGGAUAUGCUACACAAAGUGUAGCAGAAGGACAUGUGCUUU | 33.8 nM | 171 nM |  |  |
| GGAUGACAAAGUCAUCCUUAACGAACAUGAGGAUCACCCAUGUAGGAUAUGGAACUCAAAGAGUUCCAGAAGGACAUGUGCCUU | 33.7 nM | 213 nM |  |  |
